Screening data from PubChem BioAssay.
Tn6 DDE FP: inhibitors of Tn6 peptide binding to fibrin DD(E), primary screen, biochemical, fluorescence polarization, human fibrin, Tn6 probe. Fibrin DD(E) TRITC-Tn6 fluorescence polarization displacement. Fibrinogen beta chain (Homo sapiens), P02675. inhibition, % at 8.3 µM. AID 720509, 2013. 370,000 compounds, 0.21% hits;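 active = inhibition above a per-campaign cutoff: mean of compounds within control limits plus 3 SD, cut at about 15% in these data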;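 also: 0% = median of all compound wells on the plate and 100% = blocking peptide control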
ADAM10 inh: human ADAM10 inhibitors, primary screen, biochemical, QFRET, HTS. recombinant ADAM10, EDANS/DABCYL FRET peptide cleavage, 3 h. inhibition, % at 7 µM. 370,000 compounds, 0.62% hits;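 active = inhibition above a per-campaign cutoff equal to the mean of compounds falling between control-based bounds plus 3 SD, cut at about 20% in these data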;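 also: 0% = DMSO wells while the 100% control is not disclosed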
Target sequence (O14672 214-748 limits assumed): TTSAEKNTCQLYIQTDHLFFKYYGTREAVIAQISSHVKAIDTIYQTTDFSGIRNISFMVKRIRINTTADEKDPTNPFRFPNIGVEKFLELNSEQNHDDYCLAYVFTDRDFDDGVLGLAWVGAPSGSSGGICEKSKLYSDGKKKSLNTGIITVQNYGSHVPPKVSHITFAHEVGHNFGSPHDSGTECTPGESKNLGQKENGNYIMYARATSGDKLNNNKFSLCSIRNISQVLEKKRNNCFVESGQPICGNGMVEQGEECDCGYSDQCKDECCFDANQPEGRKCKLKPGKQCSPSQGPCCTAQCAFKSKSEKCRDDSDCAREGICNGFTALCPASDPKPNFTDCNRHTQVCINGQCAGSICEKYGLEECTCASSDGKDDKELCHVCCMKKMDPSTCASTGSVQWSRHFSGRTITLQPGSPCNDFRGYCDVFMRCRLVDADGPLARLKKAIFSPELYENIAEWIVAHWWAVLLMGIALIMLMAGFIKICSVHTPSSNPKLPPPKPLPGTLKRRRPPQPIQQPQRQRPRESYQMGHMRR
DDE Tn7 FP inh: inhibitors of Tn7 peptide binding to fibrin DD(E), primary screen, biochemical, fluorescence polarization, human fibrin, Tn7 probe. Fibrinogen beta chain (Homo sapiens), P02675. FP displacement of FITC-Tn7 peptide from fibrin DD(E); 0% = median of compound wells per plate. inhibition, % at 8.3 µM. 370,000 compounds, 0.13% hits. AID 720508, 2013;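 active = inhibition above the mean of compounds falling within the control limits plus 3 SD of them, cut at about 14% in these data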;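 also: 0% = plate median of compound wells and 100% = 10 µM Aha-Tn7 peptide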
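Assay system: Human fibrin DD(E) protein | Medium: Tris buffer with calcium and detergent, pH 7.8 | Reagent: 0.1 µM fluorescent Tn7 | Compound dosing: Single point at 8.3 µM | Times: 10 min preincubation, 3 h with tracer, room temperature | Detection: Fluorescence polarization of the labelled Tn7 tracer | Controls: Aha-Tn7 high control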
MT1-MMP act inh: blockers of MT1-MMP proenzyme processing, primary screen, HT1080 RFP-PRO-GFP cells, GFP/RFP fluorescence; Matrix metalloproteinase-14 (Homo sapiens), P50281; GFP/RFP ratio fluorescence, overnight; percent of plate control window, DMSO zero; GFP/RFP ratio change, % at 20 µM; 360,000 compounds, 0.061% hits; AID 651647, 2012;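 active = GFP/RFP ratio change of at least 30% with cell ATP level not reduced by more than half and red fluorescence within 50% of control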
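Material: RFP-PRO-GFP reporter HT1080 cells. Dosing: single-point 20 µM compound, 1% DMSO. Controls: DMSO and RFP-L50D-GFP cell wells. Timing: cells overnight before dosing, compound overnight, 37 °C, 5% CO2. Measure: GFP/RFP fluorescence ratio.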
ADAM17 inh: ADAM17 inhibitors, primary screen, biochemical, QFRET | AID 720648, 2013 | inhibition, % at 6.95 µM | recombinant ADAM17, EDANS/DABCYL FRET peptide cleavage | 370,000 compounds, 0.83% hits;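 active = inhibition above the mean of compounds lying between control limits plus 3 SD, set per campaign, cut at about 8.5% in these data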;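 also: 0% = DMSO-only wells as the low control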
ADAM10 ctr: ADAM10 inhibitors, counter-screen for ADAM17 exosite inhibitor project, biochemical, FRET, human ADAM10 | shares compounds with ADAM17 inh | recombinant ADAM10, EDANS/DABCYL FRET peptide cleavage, 3 h | inhibition, % at 6.95 µM | 2,900 compounds, 47% hits;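 active = mean inhibition over the triplicate runs exceeds the activity threshold set in the earlier primary screen, cut at about 20% in these data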;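 also: 0% = DMSO wells and 100% = marimastat wells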
ADAM17 confirm: ADAM17 inhibitors, hit retest, confirmation, biochemical, QFRET peptide cleavage; AID 743257, 2014; 2,900 compounds, 65% hits; recombinant ADAM17, EDANS/DABCYL QFRET peptide cleavage; inhibition, % at 6.95 µM; shares compounds with ADAM17 inh;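 active = mean inhibition across replicates above the hit cutoff set in the primary screen, cut at about 8.5% in these data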;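 also: 0% = DMSO wells and 100% = marimastat wells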
Numbers without * were called inactive; . = no result given. Shown are actives, neighbours in structure and some others; about 1.6% of the full set was active somewhere.

SMILES | Tn6 DDE FP | ADAM10 inh | DDE Tn7 FP inh | MT1-MMP act inh | ADAM17 inh | ADAM10 ctr | ADAM17 confirm
COc1cc(/C=N/Nc2nc(Nc3ccccc3)nc(-n3nc(C)cc3C)n2)cc(OC)c1OC | -8 | -2 | -7 | -13 | -2 | . | .
COc1ccc(-c2csc(NC(=O)COc3ccc(N(C)S(=O)(=O)c4ccc(C)cc4)cc3)n2)cc1 | 4 | 11 | -4 | -1 | 9.9* | 12 | 9
Cc1ccc(NC(=O)C(OC(=O)c2cc(C)oc2C)c2ccccc2)cc1 (configuration not stated) | 6 | 14 | 2 | -4 | 11* | 16 | 12*
CC(C)(C)NC(=O)CSc1nc(-c2ccc(F)cc2)cs1 | 4 | 3 | 0 | 2 | 9.1* | 3 | 0
CC(=O)C1=C(C)N(Cc2ccc(Br)cc2)C(=S)NC1c1cccc(Br)c1 (configuration not stated) | 5 | 11 | -6 | . | 5 | . | .
C[n+]1ccc(/C=C/c2ccccc2O)c2ccccc21 | -3 | -6 | -8 | -6 | -7 | . | .
CCNC(=O)N1CCN(c2ccc(N3CCN(C(=O)NCC)[C@H](C)C3)c(C)c2)[C@H](C)C1 | -1 | -15 | -2 | . | -7 | . | .
CCC1(CC)SCCNC1=O | -6 | 7 | -8 | -2 | 9.1* | -2 | 2
Cc1cc(C)n(Cc2ccc(C(=O)NCc3ccco3)o2)n1 | 1 | 0 | -2 | 1 | 9.4* | -8 | -2
CCCCC(CC)C(=O)Oc1ccc(O)c(C(C)(C)C)c1 (configuration not stated) | -10 | 14 | -9 | 3 | 12* | 16 | 7
OCCCn1c(C2CCCN2c2nc(-c3ccc(F)cc3)cs2)nc2cc(Cl)c(Cl)cc21 (configuration not stated) | 0 | 12 | 3 | -1 | 9.5* | 19 | 11*
COc1cccc(C(NC(C)=O)c2nc(-c3ccc4ccccc4c3)cs2)c1 (configuration not stated) | -3 | 13 | 1 | -6 | 12* | 18 | 11*
COC(=O)C[C@H]1CC[C@@H]2[C@H](COc3ccc(NS(C)(=O)=O)cc3C(=O)N2C)O1 | -2 | -2 | -4 | . | -5 | . | .
COc1ccc(Sc2cccc(Cl)c2)c(C(=O)O)c1 | 2 | -3 | -1 | . | -5 | . | .
COc1ccc(CNS(=O)(=O)c2ccccc2Br)c(OC)c1 | 6 | 5 | 5 | . | 4 | . | .
COc1ccccc1N(Cc1ccccc1)S(=O)(=O)c1cccc(C(=O)Nc2cc(C)ccn2)c1 | 6 | 17 | 0 | -3 | 9.0* | 13 | 8
CCOc1cc(C(=O)Nc2ccc(S(=O)(=O)Nc3nnc(CC)s3)cc2)cc(OCC)c1OCC | 6 | 7 | -2 | 6 | 1 | . | .
Cc1ccc(S(=O)(=O)N/N=C/c2cccc3c2OCCO3)cc1 | 6 | -13 | 1 | 1 | -3 | . | .
COc1ccc(NC(=O)c2cc3sccc3n2Cc2ccc(F)cc2)cc1OC | 6 | 15 | -9 | 0 | 9.8* | 3 | 7
O=S(=O)(c1ccccc1)N1CCN=C1SCc1cccc(Cl)c1 | 7 | 15 | -14 | -2 | 9.3* | 7 | 9.7*
COC(=O)[C@]12C[C@H](CC(=O)NCC34CC5CC(CC(C5)C3)C4)C(=O)N(Cc3cccc4ccccc34)C1=C[C@H](C1CCCC1)O[C@@H]2C | -7 | 2 | 0 | . | -1 | . | .
